Holding throughout (type): cell-based
Assay [1] deals with T1, Protein cereblon/WD repeat-containing protein 5 (Homo sapiens) (UniProt P61964+Q96SW2). Briefly: PROTAC activity at CRBN/WDR5 in human MIA PaCa-2 cells assessed as degradation of WDR5 protein at 0.01 to 5 uM incubated for 18 hrs by Western blotting analysis. The settings on record: dose 0.01-5 µM. The procedure, abridged: (§1)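 MV4;11 cells (RPMI 1640, 10% FBS) and MIA PaCa-2 cells (DMEM, 10% FBS) treated with DMSO or compound for 18 h. Whole-cell lysates immunoblotted for WDR5, IKZF1 (MV4;11 only) and LIMD1 (MV4;11 only), with tubulin as loading control and fluorescent secondary antibodies. Representative of at least two independent experiments.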

Assay [2] has as its target T1, Protein cereblon/WD repeat-containing protein 5 (Homo sapiens). The assay can be described thus: PROTAC activity at CRBN/WDR5 in human MV4-11 cells assessed as degradation of WDR5 protein at 0.01 to 5 uM incubated for 18 hrs by Western blotting analysis. The note with it: dose 0.01-5 µM. The method, boiled down:
as §1

Assay [3] has as its target T2, Cereblon/Ikaros (Homo sapiens) (UniProt Q96SW2+Q13422). The assay can be described thus: PROTAC activity at CRBN/IKZF1 in human MV4-11 cells assessed as degradation of IKZF1 protein at 0.01 to 5 uM incubated for 18 hrs by Western blotting analysis. The note with it: dose 0.01-5 µM. The method, boiled down: as §1
The target in assay [4] is T1, Protein cereblon/WD repeat-containing protein 5 (Homo sapiens). The assay can be described thus: PROTAC activity at CRBN/WDR5 in human MV4-11 cells assessed as degradation of WDR5 protein at 0.5 uM incubated for 18 hrs by Western blotting analysis. The method, boiled down:
as §1

Assay [5] shares this target. Briefly: PROTAC activity at CRBN/WDR5 in human MV4-11 cells assessed as degradation of WDR5 protein at 2 uM incubated for 18 hrs by Western blotting analysis. The method, boiled down: as §1
The target of assay [6] is T2, Cereblon/Ikaros (Homo sapiens). The assay can be described thus: PROTAC activity at CRBN/IKZF1 in human MV4-11 cells assessed as degradation of IKZF1 protein at 0.5 uM incubated for 18 hrs by Western blotting analysis. The method, boiled down: as §1
The target is the same in assay [7]. Briefly: PROTAC activity at CRBN/IKZF1 in human MV4-11 cells assessed as degradation of IKZF1 protein at 2 uM incubated for 18 hrs by Western blotting analysis. The method, boiled down:
as §1

The target in assay [8] is T3, Protein cereblon/LIM domain-containing protein 1 (Homo sapiens) (UniProt Q96SW2+Q9UGP4). The assay can be described thus: PROTAC activity at CRBN/LIMD1 in human MV4-11 cells assessed as degradation of IKZF1 protein at 0.5 uM incubated for 18 hrs by Western blotting analysis. The procedure, abridged: as §1
Assay [9] has as its target T3, Protein cereblon/LIM domain-containing protein 1 (Homo sapiens). The assay can be described thus: PROTAC activity at CRBN/LIMD1 in human MV4-11 cells assessed as degradation of IKZF1 protein at 2 uM incubated for 18 hrs by Western blotting analysis. The procedure, abridged:
as §1

For assay [10], the target named is von Hippel-Lindau disease tumor suppressor/WD repeat-containing protein 5 (Homo sapiens, UniProt P61964+P40337). The assay can be described thus: PROTAC activity at human VHL/human WDR5 wild type expressed in HEK293T cells assessed as degradation of WDR5 protein incubated for 3 days by Western blotting analysis. The note with it: time 3.0 day. The method, boiled down:
(§2)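 HEK293T cells were lentivirally transduced with doxycycline-inducible (1 μg/mL) 3×FLAG WDR5 wild type, K32R or K296R and selected with puromycin for 4 days. The stable lines were treated with a concentration series for 72 h. Lysates were run on 4–12% SDS-PAGE and immunoblotted for WDR5 with a vinculin loading control, with at least two independent experiments.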

Assay [11] relates to von Hippel-Lindau disease tumor suppressor/WD repeat-containing protein 5 (Homo sapiens), P61964+P40337 [K32R]. The assay can be described thus: PROTAC activity at human VHL/human WDR5 K32R mutant expressed in HEK293T cells assessed as degradation of WDR5 protein at 0.25 to 5 uM incubated for 3 days by Western blotting analysis. The note with it: dose 0.25-5 µM, time 3.0 day. The method, boiled down: as §2

Assay [12] concerns von Hippel-Lindau disease tumor suppressor/WD repeat-containing protein 5 (Homo sapiens), P61964+P40337 [K296R]. Briefly: PROTAC activity at human VHL/human WDR5 K296R mutant expressed in HEK293T cells assessed as degradation of WDR5 protein at 0.25 to 5 uM incubated for 3 days by Western blotting analysis. The note with it: dose 0.25-5 µM, time 3.0 day. The procedure, abridged:
as §2

Activity calls are given as the source filed them. The calls are words filed in the database; no cut-off is given here.

T3 sequence (Q96SW2 whole entry, looked up, the tested form may be a part): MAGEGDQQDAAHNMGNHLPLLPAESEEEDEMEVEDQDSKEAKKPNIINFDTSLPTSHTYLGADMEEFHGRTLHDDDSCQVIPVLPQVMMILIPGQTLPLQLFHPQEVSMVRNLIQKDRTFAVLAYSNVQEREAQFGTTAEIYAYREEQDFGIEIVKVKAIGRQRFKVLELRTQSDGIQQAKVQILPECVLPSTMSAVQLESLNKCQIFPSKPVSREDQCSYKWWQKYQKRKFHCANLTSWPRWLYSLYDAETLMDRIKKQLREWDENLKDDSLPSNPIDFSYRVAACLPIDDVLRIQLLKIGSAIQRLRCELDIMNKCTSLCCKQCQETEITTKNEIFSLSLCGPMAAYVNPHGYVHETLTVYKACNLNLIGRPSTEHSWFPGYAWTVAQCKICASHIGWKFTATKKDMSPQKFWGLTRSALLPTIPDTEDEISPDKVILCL
T3 sequence (Q9UGP4 whole entry, looked up, the tested form may be a part): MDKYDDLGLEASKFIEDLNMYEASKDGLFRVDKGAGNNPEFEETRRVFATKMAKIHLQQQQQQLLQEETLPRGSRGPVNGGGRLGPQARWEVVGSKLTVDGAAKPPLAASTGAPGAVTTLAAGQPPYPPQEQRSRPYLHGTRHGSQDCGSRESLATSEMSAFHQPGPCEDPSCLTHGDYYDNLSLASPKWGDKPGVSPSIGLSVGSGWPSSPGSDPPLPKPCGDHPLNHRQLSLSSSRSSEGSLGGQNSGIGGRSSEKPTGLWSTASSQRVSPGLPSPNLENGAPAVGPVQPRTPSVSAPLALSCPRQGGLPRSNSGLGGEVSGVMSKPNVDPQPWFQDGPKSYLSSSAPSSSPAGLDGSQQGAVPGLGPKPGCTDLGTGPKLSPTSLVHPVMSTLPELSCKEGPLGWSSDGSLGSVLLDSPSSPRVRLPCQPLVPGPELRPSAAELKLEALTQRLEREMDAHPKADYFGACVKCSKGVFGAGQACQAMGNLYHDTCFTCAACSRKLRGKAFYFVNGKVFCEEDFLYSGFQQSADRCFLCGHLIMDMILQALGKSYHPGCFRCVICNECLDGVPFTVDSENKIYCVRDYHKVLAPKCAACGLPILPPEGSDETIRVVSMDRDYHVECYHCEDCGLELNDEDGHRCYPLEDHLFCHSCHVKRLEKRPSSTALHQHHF

Consider `C[C@@H]1CN(c2ccc(-c3cc(C(=O)NCCCCCCCNC(=O)COc4cccc5c4C(=O)N(C4CCC(=O)NC4=O)C5=O)ccc3F)cc2NC(=O)c2c[nH]c(=O)cc2C(F)(F)F)C[C@H](C)N1C` (stereo partly specified), for which the outcome in assay [1] and in [2] was Active. In assay [3], the result was inactive.

As to `CN1CCN(c2ccc(-c3cccc(CN4CCN(CCNC(=O)CCCCCCCNC(=O)COc5cccc6c5C(=O)N(C5CCC(=O)NC5=O)C6=O)CC4)c3)cc2NC(=O)c2c[nH]c(=O)cc2C(F)(F)F)CC1` (stereo unspecified), the result in [4], in assay [5], in assay [1] and in assay [2] was Active. The result in [6], in [7], in [8], in assay [9] and in assay [3] was inactive.

On to `Cc1ncsc1-c1ccc([C@H](C)NC(=O)[C@@H]2C[C@@H](O)CN2C(=O)[C@@H](NC(=O)CNC(=O)c2ccc(F)c(-c3ccc(N4C[C@@H](C)N(C)[C@@H](C)C4)c(NC(=O)c4c[nH]c(=O)cc4C(F)(F)F)c3)c2)C(C)(C)C)cc1`, for which the Activity result in [10] was “Dose-Dependent Effect”. The result in assay [11] was Active. In addition, the result in assay [12] was inactive.

On to `CN1CCN(c2ccc(-c3cccc(CN4CCN(CCNC(=O)CCCCNC(=O)COc5cccc6c5C(=O)N(C5CCC(=O)NC5=O)C6=O)CC4)c3)cc2NC(=O)c2c[nH]c(=O)cc2C(F)(F)F)CC1` (stereo unspecified), for which the result in [4] and in [5] was Active. Moreover, the outcome in assay [6], in assay [7], in [8] and in assay [9] was inactive.
